XBP1 UPR activ – activators of adaptive arm of unfolded protein response (XBP1); CHO-XBP1 luciferase reporter, IRE1-XBP1 UPR activation, luminescence; percent of tunicamycin response, DMSO as zero; activation, % at 20 µM; 330,000 tested, 0.33% active;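 active = versus positive control, 20 µM dose yields 30% or more activation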;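 also: 100% = tunicamycin at 10 µg/mL and 0% = DMSO only wells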
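Test system: CHO-XBP1 luciferase reporter cells | Buffer or medium: Serum-containing F12 medium, 10% FBS | Schedule: 6 h compound exposure at 37 °C, 5% CO2 | Detection: Steady-Glo luciferase glow luminescence, 10 min after reagent addition | Read-out basis: Activation, % of tunicamycin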
CHOP UPR activ – activators of apoptotic arm of unfolded protein response (CHOP) | CHO-CHOP luciferase reporter, UPR activation, luminescence; percent of tunicamycin response over DMSO baseline | activation, % at 10 µM | 330,000 tested, 0.34% active;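 active = at 10 µM dose, activation of 40% or more, normalized to positive control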;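 also: 100% = tunicamycin at 10 µg/mL and 0% = DMSO alone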
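Dosing – one dose, 10 µM in 0.5% DMSO · System – CHO-CHOP cells, stable luciferase reporter of PERK-eIF2a-CHOP signalling · Input – 500 cells/well · Control set – tunicamycin 10 µg/mL final as positive, DMSO-only wells as negative · Timing – 6 h compound treatment, 37 °C · Measure – % activation vs tunicamycin · Technique – luminescence read with Steady-Glo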
UCH37 inh – human UCH37 deubiquitinating enzyme inhibition; purified proteasome/UCH37, Ub-AMC cleavage fluorescence; inhibition, % (test concentration not listed); 330,000 tested, 0.33% active; AID 588478;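 active = mean inhibition over replicate wells above about 20%, limit read from the data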;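 also: 0% = compound-free wells with enzyme and 100% = wells lacking proteasome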
Target sequence (Q9Y5K5 whole entry, looked up): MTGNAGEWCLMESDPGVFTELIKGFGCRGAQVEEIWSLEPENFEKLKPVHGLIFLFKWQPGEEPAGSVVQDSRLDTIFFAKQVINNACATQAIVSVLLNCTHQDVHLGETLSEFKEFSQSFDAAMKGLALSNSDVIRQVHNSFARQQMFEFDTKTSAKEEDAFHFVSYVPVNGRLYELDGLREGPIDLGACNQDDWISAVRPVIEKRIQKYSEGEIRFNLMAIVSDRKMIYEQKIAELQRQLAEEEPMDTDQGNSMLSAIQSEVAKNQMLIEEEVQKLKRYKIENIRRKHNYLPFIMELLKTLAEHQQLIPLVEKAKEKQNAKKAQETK
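Signal – fluorescence, ex 355 nm, em 460 nm · System – Proteasome-bound UCH37 · Input – 0.15 nM proteasome as dispensed · Timing – 30 min preincubation with enzyme, 25 min cleavage at room temperature · Read-out basis – percent inhibition of cleavage signal versus uninhibited and no-proteasome wells · Medium – Tris-HCl pH 7.4 with ATP-MgCl2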
CTSL1 counter – blocks F. hepatica cathepsin L1 in PFM18AAP counter-screen. recombinant F. hepatica cathepsin L1, Z-Leu-Arg-MCA fluorescence. inhibition, % at 5.96 µM. 300,000 tested, 0.49% active;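 active = inhibition above the mean of all tested compounds plus 3 SD, set per screening campaign, cut at about 17% in these data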;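 also: 0% = plate median of test compound wells and 100% = 1 µM Z-Phe-Ala-diazomethylketone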
CHOP inhibitor – blocks CHOP induction under ER stress; CHO-K1 CHOP-promoter luciferase, tunicamycin-induced, 15-18 h; inhibition, % at 10 µM; 220,000 tested, 3.8% active; AID 2732;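 active = compounds that reduced the stress-induced luciferase reporter signal by more than about 70% of percent inhibition, limit read from the data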;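 also: 0% = tunicamycin plus vehicle and 100% = wells without tunicamycin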
An asterisk follows results filed as active; i = inactive; · = no result given; ! = a repeat was not active. Many of the other results were omitted from the sample, so hits are more common in it than they were.

SMILES	XBP1 UPR activ	CHOP UPR activ	UCH37 inh	CTSL1 counter	CHOP inhibitor
O=C(Nc1ccc(F)c(Cl)c1)Nc1ccc(Cl)cn1	-0.3	0.8	6.5	-8.0	81.0*
Cc1ccc(C(=O)Nc2ccc(C(=O)NN=Cc3ccccn3)cc2)cc1	·	·	6.2	·	·
O=C(Cn1c2ccc(F)cc2c2nc3n(c(=O)c21)CCS3)Nc1ccccc1C(F)(F)F	-0.6	-0.4	-15.4	0.4	77.8*
CC(C)N1CCC(=NNc2ccc(S(=O)(=O)N3CCOCC3)cc2[N+](=O)[O-])CC1	-3.4	1.7	6.3	0.6	2.8
CC1CCC2C(C1)c1sc(=O)[nH]c1SC2(C)C (stereo not drawn)	-0.3	1.3	-0.2	-1.0	82.6*
O=C(O)CCCNc1cc(N2CCN(C(=O)c3ccco3)CC2)c2noc3c2c1C(=O)c1ccccc1-3	-3.8	1.4	·	6.6	·
COc1ccc(-n2nc(C(=O)Nc3ccc4c(c3)OCO4)c3c4ccccc4n(C)c3c2=O)cc1	0.4	-3.1	-6.3	-2.0	·
COc1cc(C=NN2CCOCC2)ccc1OCc1ccc(Cl)cc1	·	·	0.5	·	·
Cn1c(O)c(C=Nc2ccc(N3CCOCC3)cc2)c(=O)n(C)c1=S	·	·	33.7*	·	11.2
CC(=O)Nc1ccc(C(=O)NN=Cc2ccccc2OCc2ccccc2)cc1	·	·	1.5	·	·
CN(C)S(=O)(=O)c1cccc(NC(=S)N/N=C/c2cc(Br)ccc2O)c1	2.9	-0.6	·	1.2	72.3*
CN(Cc1ccccc1)Cc1nc2c(c(=O)n(C)c(=O)n2C)n1CCCc1ccccc1	0.6	0.2	-0.3	2.2	76.8*
Cc1ccc(-c2nc(N)sc2-c2ccccc2)cc1C	5.1	0.8	-0.5	-2.2	86.7*
N[C@@H](Cc1ccccc1)c1nnc(SCc2ccccc2Cl)o1	-0.3	2.1	5.1	12.8	21.7
S=C(NCc1ccco1)N1CCN(Cc2ccc(Cl)cc2Cl)CC1	-4.7	-3.4	2.8	7.2	74.1*
COc1ccc(/C=N/N2CCN(C3c4ccccc4-c4ccccc43)CC2)cc1O	-1.6	2.6	·	3.0	91.7*
CCC(C)c1ccc(NC(=S)NCCn2cc(Cl)cn2)cc1 (stereo not drawn)	-4.5	-1.1	3.3	10.6	11.0
CCOc1ccc(C=NNC(=O)Cc2csc(Nc3cccc(C(F)(F)F)c3)n2)c(OCC)c1	·	·	2.1	·	·
Cc1ccc(NC(=S)N2CCN(CCN3C(=O)c4cccc5cccc(c45)C3=O)CC2)cc1	-0.6	1.9	2.6	4.0	19.5
Cc1ccc(SCc2cc(=O)[nH]c(N=C(N)Nc3cccc4ccccc34)n2)cc1	·	·	2.0	·	·
CCOC(=O)C1=C(C)Nc2nnnn2C1c1ccccc1Cl (stereo not drawn)	0.4	0.3	2.1	-5.0	-6.4
COc1ccccc1C(=O)ON=C(c1ccncc1)c1ccc([N+](=O)[O-])cc1	·	·	2.4	·	·
COc1cccc(C(=O)NN2c3ccccc3CCc3ccccc32)c1	·	·	1.7	-0.9	92.0*
CN(C)CCOC(=O)C1(c2ccccc2)CCOCC1	-1.6	-1.1	20.3*!	1.4	-14.3
CC(=O)Nc1cccc(C(C)=NNC(=O)c2ccc(O)cc2)c1	·	·	1.7	·	·
SMILES	XBP1 UPR activ	CHOP UPR activ	UCH37 inh	CTSL1 counter	CHOP inhibitor
Cc1nn(-c2ccccc2)c(N2CCCC2)c1/C=C1\N=C(c2ccccc2)OC1=O	3.9	0.9	3.2	56.1*	26.1
COc1ccc(NC(=O)c2nc[nH]c2C(=O)N[C@@H](CC(C)C)C(=O)OC(C)(C)C)cc1	5.8	-0.5	·	5.8	76.1*
CCCSc1nc2c(cnn2-c2ccc(C)cc2)c(=O)[nH]1	0.9	-1.0	7.7	-0.9	61.8
Nc1nc(Nc2ccc(Cl)cc2)nc(NCc2ccco2)c1[N+](=O)[O-]	20.1	8.7	·	-1.8	86.5*
Cc1cccc(-c2n[nH]c(=S)n2N=Cc2cccs2)c1	·	·	3.5	·	·
Cc1cc(C(=O)Nc2nc(-c3ccccn3)cs2)ccc1[N+](=O)[O-]	-0.5	0.3	7.2	-1.5	-20.0
Cc1ccc(C=NNC(=O)c2cc(OCC(F)(F)F)ccc2OCC(F)(F)F)cc1	·	·	3.7	·	·
O=C(Nc1ccc(F)cc1)Nc1cc(OCC(F)(F)F)cc(OCC(F)(F)F)c1	3.6	27.4	3.8	5.4	102.2*
O=C(Nc1ccccn1)c1cc2cc([N+](=O)[O-])ccc2s1	12.6	13.2	-0.5	-0.4	47.9
CCn1c(O)c(C=NCc2cccs2)c(=O)n(CC)c1=S	-2.4	-1.4	2.4	2.8	73.2*
CC1CCN(C(=O)C(Cc2ccccc2)NS(=O)(=O)c2ccc3c(c2)oc(=O)n3C)CC1 (stereo not drawn)	-4.0	-0.2	5.4	-1.0	24.4
CCOc1cc(CNc2ccc(N(C)C)cc2)cc(Br)c1OCC(=O)NC(C)(C)C	2.4	-1.6	0.5	-4.8	94.9*
O=S(=O)(c1ccccc1)c1cnn2c(C(F)(F)F)cc(-c3ccc(F)cc3)nc12	1.6	0.3	i	0.8	70.7*

Source: PubChem BioAssay (several laboratories)
